High-throughput results as filed in PubChem BioAssay.
The list is not random: actives were taken first. Their share in the collection is about 1.5%.
SIRT5 inh – SIRT5 desuccinylase inhibitors, primary screen, biochemical, fluorescence imaging, single point, set 5; actives 1.1% (n = 330,000); inhibition, % at 15 µM; Purified SirT5, succinyl-peptide AMC, trypsin-coupled fluorescence; NAD-dependent protein deacylase sirtuin-5, mitochondrial (Homo sapiens), Q9NXA8; in the data active = inhibition above about 15%
PKA-R1A act – activators of PKA-R1A holoenzyme, primary screen, biochemical, fluorescence polarization, Cy5-IP20, bovine R1A, mouse PKAc. cAMP-dependent protein kinase type I-alpha regulatory subunit (Bos taurus) + …. PKA-R1A dissociation; scaled: DMSO 0%, 113 µM cGMP 100%. activation, % at 11.4 µM. actives 0.083% (n = 340,000). AID 504707, 2011;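 active = percent activation above the mean of all tested compounds plus 3 SD, cut at about 19% in these data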;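 note: higher means more PKAc released from R1A so a rise in polarization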
S100A4 MyoIIA – inhibitors of S100A4-myosin IIA peptide binding, primary screen, biochemical, fluorescence polarization, TAMRA-MyoIIA peptide; AID 652163, 2013; actives 0.14% (n = 360,000); inhibition, % at 10.7 µM;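 active = mean inhibition of at least 70% across replicates, with every replicate also reaching that level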
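Compound dosing: one dose per compound; test system: human S100A4 monomer with TAMRA-labelled myosin IIA peptide; probe or stimulus: TAMRA-labelled myosin IIA heavy-chain peptide probe, 5 nM; medium: HEPES buffer with Ca2+, pH 7.2; schedule: 5 min incubation before reading; benchmarks: neutral control DMSO, positive control TFP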
CRFBP-R2 block – antagonists of CRF-BP/CRF-R2 complex, primary screen, cell-based, HEK293, calcium dye fluorescence, uHTS | CRF-induced calcium fluorescence | inhibition, % at 11.8 µM | actives 0.59% (n = 350,000);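 active = inhibition of the ligand-induced calcium signal above about 50% at the single tested concentration, limit read from the data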
PKA-R2B act – activators of PKA-R2B holoenzyme, primary screen, biochemical, fluorescence polarization, Cy5-IP20, human. cAMP-dependent protein kinase catalytic subunit beta (Homo sapiens) + cAMP-dependent …. actives 0.079% (n = 340,000). activation, % at 11.4 µM. PKA-R2B holoenzyme dissociation; R2B truncated from residue 108, S112A mutant; 0% DMSO only, 100% 113 µM cGMP. AID 504700, 2011;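 active = activation above a cutoff set at the mean over all compounds plus 3 SD, cut at about 18% in these data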;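 note: higher means more holoenzyme dissociation and a rise in polarization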
Target sequence (P31323 whole entry, looked up, other chains not shown, the tested form may be a part): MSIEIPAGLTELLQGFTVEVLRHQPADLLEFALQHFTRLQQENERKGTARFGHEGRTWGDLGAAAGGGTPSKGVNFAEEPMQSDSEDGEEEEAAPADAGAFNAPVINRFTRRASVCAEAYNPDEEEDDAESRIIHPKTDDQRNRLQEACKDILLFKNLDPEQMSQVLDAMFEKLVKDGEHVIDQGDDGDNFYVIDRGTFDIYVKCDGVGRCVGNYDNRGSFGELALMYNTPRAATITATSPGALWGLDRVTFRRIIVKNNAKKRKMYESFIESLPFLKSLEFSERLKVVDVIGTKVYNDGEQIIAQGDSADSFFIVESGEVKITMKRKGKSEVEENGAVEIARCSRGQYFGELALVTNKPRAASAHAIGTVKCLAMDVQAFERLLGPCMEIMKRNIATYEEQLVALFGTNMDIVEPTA
Starred values were filed as active, the others as inactive; nt = not tested or not shown.

SMILES	SIRT5 inh	PKA-R1A act	S100A4 MyoIIA	CRFBP-R2 block	PKA-R2B act
Cc1cc(N2CCN(C)CC2)nc2ccc(NC(=O)CCC(=O)NCCCOC(C)C)cc12	-3	1	-4	51*	-9
CC(C)CC#Cc1cnc2c(c1)C(=O)N([C@H](C)CO)C[C@H](C)[C@@H](CN(C)C(=O)c1ccc(F)cc1)O2	2	nt	-6	nt	nt
O=C1c2cccc3c([N+](=O)[O-])ccc(c23)C(=O)N1c1ccc(Cl)cn1	nt	-5	nt	91*	-1
C=CCC[C@H](CCCCC)OC(=O)/C=C/[C@H](O)[C@@H](O)C[C@H](O)CC=C	2	nt	-7	nt	nt
COc1ccc(CN(C)CC(=O)Nc2sc3c(c2C#N)CCC3)c(OC)c1	15*	-7	4	-3	1
CC(=O)C1=C(O)C(=Cc2ccccc2)OC1=O	20*	1	-50	9	1
COc1cc(/C=C2/C(=O)NN(c3ccc(Cl)c(Cl)c3)C2=O)cc([N+](=O)[O-])c1O	22*	5	-2	8	-4
O=C(O)c1cc(NN=C2c3ccccc3-c3ccccc32)ccc1Cl	-14	-17	-1	50*	7
COc1ccc(NC(=O)Nc2cccc3c2O[C@H](CN(C)Cc2ccc4c(c2)OCO4)[C@@H](C)CN([C@H](C)CO)C3=O)cc1	2	nt	-3	nt	nt
CN(Cc1ccccc1)C(=O)COC(=O)c1ccc(Cl)c(N)c1	nt	-12	nt	-5	-7
O=C(CN1CC(c2ccccc2)CC1=O)N/N=C/c1cc(Br)ccc1O (stereo not drawn)	20*	-11	-2	-23	-17
COc1ccc(S(=O)(=O)N(C)C[C@H]2Oc3cc(C#CC4CCCC4)ccc3S(=O)(=O)N([C@H](C)CO)C[C@@H]2C)cc1	15*	nt	-1	nt	nt
C[C@@H]1CCCCO[C@@H](CN(C)Cc2ccc(C(F)(F)F)cc2)[C@@H](C)CN([C@H](C)CO)C(=O)c2cc(NS(=O)(=O)c3ccc(F)cc3)ccc2O1	4	nt	4	nt	nt
Cc1noc(C)c1S(=O)(=O)N(C)C[C@@H]1OCCCC[C@H](C)Oc2ccc(NS(C)(=O)=O)cc2C(=O)N([C@@H](C)CO)C[C@H]1C	-1	nt	-2	nt	nt
CCOC(=O)N1CCN(C(=O)c2cc(COc3ccc(F)cc3F)on2)CC1	-1	-1	2	-25	1
CN(C)C(=O)C[C@H]1CC[C@H](NC(=O)Nc2cccc(F)c2)[C@@H](CO)O1	1	nt	-1	nt	nt
COC(=O)c1ccc(CNC(=O)/C=C/[C@H]2O[C@@H](n3cc(C)c(=O)[nH]c3=O)C[C@@H]2O)cc1	21*	nt	-2	nt	nt
O=C(N/N=C/c1ccc([N+](=O)[O-])o1)C(=O)Nc1ccc(C(=O)O)cc1	3	-5	0	7	2
O=C(Nc1ccccc1)c1ccc(Cn2cc(C(F)(F)F)ccc2=O)cc1	nt	-3	nt	8	0
COc1ccc2c(c1)OC[C@H]1[C@H]2N2C(=O)c3cc(OC)c(OC)cc3NC(=O)[C@@]2(C)[C@H]1c1ccccc1	nt	-12	-5	65*	-10
O=C(Nc1cccc2ccccc12)N1CC=CCC1	nt	-2	nt	88*	-1
Cc1cc(C)c2c(c1)NC(C(=O)O)C1CC=CC21 (stereo not drawn)	18*	2	-3	18	-1
